According to ChEMBL document CHEMBL5385965, “Discovery of novel positive allosteric modulators targeting GluN1/2A NMDARs as anti-stroke therapeutic agents” (RSC Med Chem, 2024):
Active and inactive are the calls of the source. The calls are words filed in the database; no cut-off is given here.

How the values were obtained:
Mus musculus [1] = assay: Neuroprotective activity against tMCAO-reperfusion induced nerve injury in C57BL/6 mouse model assessed as recovery of neurological deficit score at 5 to 10 mg/kg, ip measured after 22 hrs; type: functional, organism-based; conditions: dose 5-10 mg/kg
Method in brief: (§1)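 Male C57BL/6 mice (6–8 weeks, 18–22 g) were randomized and given 1, 5 or 10 mg/kg i.p. in 5% DMSO, 20% PEG300, 5% Tween-80 in saline. Under isoflurane, the left MCA was occluded with a nylon monofilament for 1.5 h, then reperfused, with body temperature held at 37 °C. Neurological scores were taken after tMCAO. n=6, mean ± SD, one-way ANOVA with Dunnett's test vs vehicle.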

Mus musculus [2] = assay: Neuroprotective activity against tMCAO-reperfusion induced nerve injury in C57BL/6 mouse model assessed as reduction in volume of ischemia cerebral infarction at 10 mg/kg, ip measured after 22 hrs by TTC staining based analysis (reference value: 130.60 +/- 9.93 mm3); type: functional
Mus musculus [3] = assay: Neuroprotective activity against tMCAO-reperfusion induced nerve injury in C57BL/6 mouse model assessed as reduction in volume of ischemia cerebral infarction at 5 mg/kg, ip measured after 22 hrs by TTC staining based analysis (reference value: 130.60 +/- 9.93 mm3); type: functional
[4] = molecular target: Glutamate NMDA receptor; GRIN1/GRIN2A/GRIN2B (Homo sapiens) (UniProt Q05586+Q12879+Q13224); assay: Positive allosteric modulation of GluN1/N2A/N2B (unknown origin) transfected in HEK293 cells assessed as potentiation of Glu/Gly-induced calcium influx by Cal-520 AM dye based assay; type: cell-based
Mus musculus [5] = assay: Neuroprotective activity against tMCAO-reperfusion induced nerve injury in C57BL/6 mouse model assessed as reduction in volume of ischemia cerebral infarction at 5 mg/kg, ip measured after 22 hrs by TTC staining based analysis relative to control; type: functional; parameters: scale not given: the % may be the effect or the level left
[6] = molecular target: Glutamate NMDA receptor; GRIN1/GRIN2A (Homo sapiens) (UniProt Q05586+Q12879); assay: Positive allosteric modulation of GluN1/N2A (unknown origin) transfected in HEK293 cells assessed as potentiation of Glu/Gly-induced calcium influx by Cal-520 AM dye based assay; type: cell-based; conditions: filed as positive allosteric modulator
Method in brief: (§2)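 HEK293 cells were co-transfected 1:1 with GluN1 plus GluN2A or GluN2B at 90% confluence and seeded 40 000/well on poly-D-lysine plates overnight. Cells were loaded with Cal-520 AM for 1.5 h at 37 °C, and compounds were tested at 10 μM. Responses to Glu (2 mM)/Gly (100 μM) were recorded in HEPES-buffered Tyrode's (pH 7.2) at Ex 485/Em 515 nm every 1.6 s, expressed as area under the FMAX/F0 curve.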

[7] = molecular target: T1, Glutamate NMDA receptor; GRIN1/GRIN2B (Homo sapiens) (UniProt Q05586+Q13224); assay: Positive allosteric modulation of GluN1/N2B (unknown origin) transfected in HEK293 cells assessed as potentiation of Glu/Gly-induced calcium influx by Cal-520 AM dye based assay; type: cell-based; method in brief: as §2
Mus musculus [8] = assay: Neuroprotective activity against tMCAO-reperfusion induced nerve injury in C57BL/6 mouse model assessed as reduction in volume of ischemia cerebral infarction at 10 mg/kg, ip measured after 22 hrs by TTC staining based analysis relative to control; type: functional; parameters: scale not given: the % may be the effect or the level left
Mus musculus [9] = assay: Neuroprotective activity against tMCAO-reperfusion induced nerve injury in C57BL/6 mouse model assessed as recovery of neurological deficit score at 10 mg/kg, ip measured after 22 hrs; type: functional, organism-based; method in brief: as §1
[10] = Cytotoxicity against rat PC12 cells assessed as cell viability at 10 uM incubated for 4 hrs by CCK8 assay relative to control; type: toxicity, cell-based, PC-12; conditions: read-out: Activity
HT-22 [11] = assay: Neuroprotective activity against glutamate-induced excitotoxicity in mouse HT-22 cells assessed as cell viability at 10 uM preincubated for 4 hrs followed by glutamate treatment for 24 hrs by CCK8 assay (reference value: 34.80 +/- 4.02 %); type: functional; conditions: time 28 hrs, read-out: Activity
HT-22 [12] = assay: Neuroprotective activity against glutamate-induced excitotoxicity in mouse HT-22 cells assessed as cell viability at 1 uM preincubated for 4 hrs followed by glutamate treatment for 24 hrs by CCK8 assay (reference value: 35.56 +/- 2.12 %); type: functional; conditions: time 28 hrs, read-out: Activity
PC-12 [13] = assay: Neuroprotective activity against glutamate-induced excitotoxicity in rat PC12 cells assessed as cell viability at 0.1 uM preincubated for 4 hrs followed by glutamate treatment for 24 hrs by CCK8 assay (reference value: 44.89 +/- 2.08 %); type: functional; conditions: time 28 hrs, read-out: Activity
PC-12 [14] = assay: Neuroprotective activity against glutamate-induced excitotoxicity in rat PC12 cells assessed as cell viability at 1 uM preincubated for 4 hrs followed by glutamate treatment for 24 hrs by CCK8 assay (reference value: 43.19 +/- 2.98 %); type: functional; conditions: time 28 hrs, read-out: Activity
HT-22 [15] = assay: Neuroprotective activity against glutamate-induced excitotoxicity in mouse HT-22 cells assessed as cell viability at 0.1 uM preincubated for 4 hrs followed by glutamate treatment for 24 hrs by CCK8 assay (reference value: 30.31 +/- 2.02 %); type: functional; conditions: time 28 hrs, read-out: Activity
PC-12 [16] = assay: Neuroprotective activity against glutamate-induced excitotoxicity in rat PC12 cells assessed as cell viability at 10 uM preincubated for 4 hrs followed by glutamate treatment for 24 hrs by CCK8 assay (reference value: 43.75 +/- 2.04 %); type: functional; conditions: time 28 hrs, read-out: Activity
[17] = molecular target: T1, Glutamate NMDA receptor; GRIN1/GRIN2B (Homo sapiens); assay: […] of GluN1/N2B (unknown origin) transfected in HEK293 cells assessed as potentiation of Glu/Gly-induced calcium influx by Cal-520 AM dye based assay; type: cell-based; method in brief: as §2

Row | SMILES | Activity [7] | viability at 4 h, 10 µM [10] [%] | viability at 10 µM (HT-22 [11]) [%] | viability at 1 µM (HT-22 [12]) [%] | viability at 0.1 µM (PC-12 [13]) [%] | viability at 1 µM (PC-12 [14]) [%] | viability at 0.1 µM (HT-22 [15]) [%] | viability at 10 µM (PC-12 [16]) [%] | also measured
1 | COc1ccc(C(O)CNC(=O)/C=C/c2ccccc2)cc1 (configuration not stated) | inactive |  |  |  |  |  |  |  | Activity (Mus musculus [1]): Active; Activity (Mus musculus [2]): 74.83 mm3; Activity (Mus musculus [3]): 90.53 mm3; Activity [4]: inactive; Activity (Mus musculus [5]): 30.68%; Activity [6]: Dose-Dependent Effect; Activity (Mus musculus [8]): 42.7%
2 | CC1=NN(c2ccccc2)C(=O)C1 [EDARAVONE] |  |  |  |  |  |  |  |  | Activity (Mus musculus [9]): Active; Activity (Mus musculus [2]): 68.04 mm3
3 | COCCCOc1ccnc(C[S+]([O-])c2nc3ccccc3[nH]2)c1C (configuration not stated) [RABEPRAZOLE] | inactive | 93.2 | 16 | 76.5 | 64.7 | 66.7 | 39.9 | 60.9 | 
4 | CCN(CC)CCCC(C)Nc1ccnc2cc(Cl)ccc12 (configuration not stated) | inactive |  |  |  |  |  |  |  | 
5 | COc1cc(/C=C/C(=O)NCC(O)c2ccc(O)cc2)ccc1O (configuration not stated) | inactive | 96.6 | 39.6 | 77.6 | 64.2 | 66.5 | 42.7 | 62.8 | 
6 | COc1cc(C(=O)OCCCCNC(=N)N)cc(OC)c1O | inactive |  |  |  |  |  |  |  | 
7 | CC(C)=CCC/C(C)=C/COc1ccc2ccc(=O)oc2c1 | inactive |  |  |  |  |  |  |  | 
8 | O=C(CCc1ccccc1)C[C@@H](O)/C=C/c1ccccc1 | inactive |  |  |  |  |  |  |  | 
9 | COc1cc(/C=C/C(=O)NCCc2ccc(O)cc2)ccc1O | inactive |  |  |  |  |  |  |  | 
10 | CC(C)=CCC/C(C)=C/COc1c2ccoc2cc2oc(=O)ccc12 | inactive |  |  |  |  |  |  |  | 
11 | O=C(/C=C/C=C/c1ccc2c(c1)OCO2)N1CCCCC1 [PIPERINE] | inactive | 98.3 | 24.5 | 87.8 | 66.2 | 57.3 | 36.5 | 35.2 | 
12 | O=C(/C=C/c1ccc(O)c(O)c1)OC(Cc1ccc(O)c(O)c1)C(=O)O (configuration not stated) | inactive |  |  |  |  |  |  |  | 
13 | COc1cc(/C=C/C(=O)NCCc2ccc(O)cc2)cc(OC)c1O | inactive |  |  |  |  |  |  |  | 
14 | COc1cc(CNC(=O)CCCCCCC(C)C)ccc1O [DIHYDROCAPSAICIN] | inactive | 104 | 43.3 | 95.4 | 66.1 | 76.1 | 32.6 | 102 | 
15 | COc1cc(OC/C=C(\C)CCC=C(C)C)c2ccc(=O)oc2c1 | inactive | 74.7 | 41.4 | 69 | 67.4 | 69 | 34.9 | 70.1 | 
16 | C=CCN1C[C@H](C(=O)N(CCCN(C)C)C(=O)NCC)C[C@@H]2c3cccc4[nH]cc(c34)C[C@H]21 [CABERGOLINE] | inactive | 94.8 | 37.4 | 73.8 | 63.9 | 68.2 | 37.7 | 87.5 | 
17 | CC(Cc1ccc(O)c(O)c1)C(C)Cc1ccc(O)c(O)c1 (configuration not stated) | inactive |  |  |  |  |  |  |  | 
18 | CCCCCCC/C=C/C(=O)CCc1ccc(O)c(OC)c1 | inactive |  |  |  |  |  |  |  | 
19 | C=CCc1ccc(O)c(-c2ccc(O)c(CC=C)c2)c1 | inactive |  |  |  |  |  |  |  | Activity [17]: Active
20 | C[C@H](CCc1ccc(O)cc1)NCCc1ccc(O)c(O)c1 | inactive |  |  |  |  |  |  |  | 
21 | N[C@@H](CC(=O)N1CCn2c(nnc2C(F)(F)F)C1)Cc1cc(F)c(F)cc1F [SITAGLIPTIN] | inactive | 95.5 | 52.4 | 71 | 62.6 | 69.5 | 24.8 | 77.8 | 
22 | COC(=O)[C@@H](Cc1ccc(O)c(O)c1)OC(=O)/C=C/c1ccc(O)c(O)c1 [METHYL ROSMARINATE] | inactive | 69.6 | 25.6 | 80.4 | 74.1 | 75.2 | 46.3 | 53.6 | 
23 | COc1cc(CCC(=O)CC(O)CCc2ccc(O)c(OC)c2)ccc1O (configuration not stated) [HEXAHYDROCURCUMIN] | inactive | 73.3 | 42.9 | 103 | 66 | 52.4 | 41.4 | 66.5 | Activity [6]: Active
24 | O=C(CCCCc1ccc2c(c1)OCO2)N1CCCCC1 | inactive |  |  |  |  |  |  |  | 
